Data reported in ChEMBL document CHEMBL1127498, “Synthesis and DNA-sequence selectivity of a series of mono- and difunctional 9-aminoacridine nitrogen mustards” (J Med Chem, 1994).

Tested on: HT-29
Experiment: Concentration required to inhibit colony formation by 50% in human colon carcinoma HT-29 cells
Format: functional, cell-based
Outline: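 HT-29 cells grown in Eagle's MEM with 15% heat-inactivated FBS. Exponential-phase cells (2 × 10⁵/mL) plated, treated 16-20 h later with a range of drug concentrations for 30 min at 37 °C in medium with 1% serum. Washed twice, trypsinized, replated in triplicate at 10^2, 10^3, 10^4 cells/25-cm² flask for colony counts. At least two independent experiments; untreated plating efficiency 40-65%.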

CCN(CCCl)CCNc1c2ccccc2nc2ccc(OC)cc12
IC50: 1100 nM

CCN(CCCl)CCCNc1c2ccccc2nc2ccc(OC)cc12
IC50: 370 nM

CCN(CCCl)CCCCCCNc1c2ccccc2nc2ccc(OC)cc12
IC50: 750 nM

CCN(CCCl)CCCCNc1c2ccccc2nc2ccc(OC)cc12
IC50: 250 nM

COc1ccc2nc3ccccc3c(NCCN(CCCl)CCCl)c2c1
IC50: 110 nM

CCN(CCCl)CCCCCNc1c2ccccc2nc2ccc(OC)cc12
IC50: 700 nM

COc1ccc2nc3ccccc3c(NCCCCN(CCCl)CCCl)c2c1
IC50: 10 nM

COc1ccc2nc3ccccc3c(NCCCN(CCCl)CCCl)c2c1
IC50: 20 nM

COc1ccc2nc3ccccc3c(NCCCCCN(CCCl)CCCl)c2c1
IC50: 30 nM

COc1ccc2nc3ccccc3c(NCCCCCCN(CCCl)CCCl)c2c1
IC50: 60 nM

CCN(CC)CCCC(C)Nc1c2ccc(Cl)cc2nc2ccc(OC)cc12 (stereo unspecified) [QUINACRINE]
IC50: 55000 nM
